Measured values published in paper PMC9880397 (Heliyon, 2023).

Key:
Assay type in all cases: cell-based
[1] = test system: MCF-7 human breast cancer cells; assay: SRB cytotoxicity assay, MCF-7 cells; settings: for IC50: MCF7, 48 h, read-out: IC50 against MCF-7 cells
Summary of the method: (§1)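 Cells from ATCC, seeded at about […] in fresh medium at 37 ᵒC and <5% CO2. After 24 h, a DMSO series of test compound (up to 100 μg/mL) was added, then incubated 48 h. Read-out was A570, with DMSO control set as 100% viability.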

[2] = test system: HCT-116 (Colon) human cancer cells; assay: SRB cytotoxicity assay, HCT-116 cells; settings: HCT-116, read-out: % Viability of cancer cells HCT-116
Summary of the method: as §1

[3] = test system: HEPG-2 (Liver) human cancer cells; assay: SRB cytotoxicity assay, HEPG-2 cells
Summary of the method: as §1

[4] = test system: A-549 (Lung) human cancer cells; assay: SRB cytotoxicity assay, A-549 cells; settings: A549, read-out: % Viability of cancer cells A-549
Summary of the method: as §1

[5] = HepG2, read-out: % Viability of cancer cells HEPG-2
[6] = MCF7, read-out: % Viability of cancer cells MCF-7

Compound | IC50 [1] [µM] | viability at 41.5 µM [2] [%] | viability at 83 µM [2] [%] | viability at 124.5 µM [2] [%] | viability at 166 µM [2] [%] | IC50 ([3]; HepG2, 48 h, read-out: IC50 against HEPG-2 cells) [µM] | viability at 41.5 µM [3, 5] [%] | viability at 83 µM [3, 5] [%] | viability at 124.5 µM [3, 5] [%] | viability at 166 µM [3, 5] [%] | viability at 41.5 µM [4] [%] | viability at 83 µM [4] [%] | viability at 124.5 µM [4] [%] | viability at 166 µM [4] [%] | viability at 41.5 µM [1, 6] [%] | viability at 83 µM [1, 6] [%] | viability at 124.5 µM [1, 6] [%] | viability at 166 µM [1, 6] [%]
COc1cccc2c1C(=O)c1c(O)c3c(c(O)c1C2=O)C[C@@](O)(C(=O)CO)C[C@@H]3O[C@H]1C[C@H](N)[C@H](O)[C@H](C)O1 [Doxorubicin, doxorubicin, reference compound] | 9.66 |  |  |  |  |  |  |  |  |  |  |  |  |  |  |  |  | 
O=[N+]([O-])c1ccc(NC(=S)NN=Cc2ccccn2)cc1 [HL^1, 4-(4-Nitrophenyl)-1-((pyridin-2-yl)methylene)thiosemicarbazide] | 52.4 | 80 | 76 | 63.6 | 60.4 | 80 | 76 | 48 | 39.2 | 33.2 | 71.9 | 70.7 | 69.6 | 64.1 | 60 | 26.4 | 23.2 | 9.6
COc1ccc(OC)c(NC(=S)NN=Cc2ccccn2)c1 [HL^2, 4-(2,5-Dimethoxyphenyl)-1-((pyridin-2-yl)methylene)thiosemicarbazide] | 145 |  |  |  |  |  |  |  |  |  |  |  |  |  |  |  |  | 
